Data reported in ChEMBL document CHEMBL4257553, “Novel organophosphorus aminopyrimidines as unique structural DNA-targeting membrane active inhibitors towards drug-resistant methicillin-resistant Staphylococcus aureus” (Medchemcomm, 2018).
In brackets after ≈: the same amount, converted by molar mass.

Key:
Type in all cases: functional
Aspergillus fumigatus [1] = experiment: Potency index, ratio of fluconazole MIC to compound MIC for antifungal activity against Aspergillus fumigatus
Pseudomonas aeruginosa [2] = experiment: Antibacterial activity against Pseudomonas aeruginosa ATCC 27853 after 24 hrs by microbroth dilution method; settings: ATCC 27853, 24 h
In short: (§1)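 Tested by CLSI-standard broth microdilution against a panel of eleven bacterial strains, Gram-positive and Gram-negative, including MRSA.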

Aspergillus fumigatus [3] = experiment: Antifungal activity against Aspergillus fumigatus after 24 hrs by microbroth dilution method
Staphylococcus aureus [4] = experiment: Antibacterial activity against methicillin resistant Staphylococcus aureus after 24 hrs by microbroth dilution method; in short: as §1
Pseudomonas aeruginosa [5] = experiment: Antibacterial activity against Pseudomonas aeruginosa after 24 hrs by microbroth dilution method; in short: as §1
Escherichia coli [6] = experiment: Antibacterial activity against Escherichia coli after 24 hrs by microbroth dilution method; in short: as §1
Staphylococcus aureus [7] = experiment: Antibacterial activity against Staphylococcus aureus ATCC 29213 after 24 hrs by microbroth dilution method; settings: ATCC 29213, 24 h; in short: as §1
Klebsiella pneumoniae = experiment: Antibacterial activity against Klebsiella pneumoniae after 24 hrs by microbroth dilution method; in short: as §1
Staphylococcus aureus [8] = experiment: Antibacterial activity against Staphylococcus aureus after 24 hrs by microbroth dilution method; in short: as §1
Staphylococcus aureus [9] = experiment: Antibacterial activity against Staphylococcus aureus ATCC 25923 after 24 hrs by microbroth dilution method; settings: ATCC 25923, 24 h; in short: as §1
Enterococcus faecalis = experiment: Antibacterial activity against Enterococcus faecalis after 24 hrs by microbroth dilution method; in short: as §1
Acinetobacter baumannii = experiment: Antibacterial activity against Acinetobacter baumannii after 24 hrs by microbroth dilution method; in short: as §1
Escherichia coli [10] = experiment: Antibacterial activity against Escherichia coli ATCC 25922 after 24 hrs by microbroth dilution method; settings: ATCC 25922, 24 h; in short: as §1
Candida albicans = experiment: Antifungal activity against Candida albicans ATCC 90023 after 24 hrs by microbroth dilution method; settings: ATCC 90023, 24 h

| SMILES | Ratio (Aspergillus fumigatus [1]) | MIC (Pseudomonas aeruginosa [2]) [µg/mL] | MIC (Aspergillus fumigatus [3]) [µg/mL] | MIC (Staphylococcus aureus [4]) [µg/mL] | MIC (Pseudomonas aeruginosa [5]) [µg/mL] | MIC (Escherichia coli [6]) [µg/mL] | MIC (Staphylococcus aureus [7]) [µg/mL] | MIC (Klebsiella pneumoniae) [µg/mL] | MIC (Staphylococcus aureus [8]) [µg/mL] | MIC (Staphylococcus aureus [9]) [µg/mL] | MIC (Enterococcus faecalis) [µg/mL] | MIC (Acinetobacter baumannii) [µg/mL] | MIC (Escherichia coli [10]) [µg/mL] | MIC (Candida albicans) [µg/mL] |
| --- | --- | --- | --- | --- | --- | --- | --- | --- | --- | --- | --- | --- | --- | --- |
| CCOP(=O)(OCC)C(Nc1ncccn1)c1c[nH]c2ccccc12 (stereo unspecified) | 16 | 256 (≈ 710 µM) | > 16 | 4 (≈ 11.1 µM) | 256 (≈ 710 µM) | 256 (≈ 710 µM) | 128 (≈ 355 µM) | 64 (≈ 178 µM) | 256 (≈ 710 µM) | 256 (≈ 710 µM) | 256 (≈ 710 µM) | 128 (≈ 355 µM) | 256 (≈ 710 µM) |  |
| C#CCn1c(CCCC)nc(Cl)c1C(Nc1ncccn1)P(=O)(OCC)OCC (stereo unspecified) | 16 | 256 (≈ 582 µM) | > 16 | 128 (≈ 291 µM) | 256 (≈ 582 µM) | 256 (≈ 582 µM) | 256 (≈ 582 µM) | 256 (≈ 582 µM) | 64 (≈ 145 µM) | 32 (≈ 72.7 µM) | 256 (≈ 582 µM) | 128 (≈ 291 µM) | 128 (≈ 291 µM) |  |
| CCOP(=O)(OCC)C(Nc1ncccn1)c1ccc(F)cc1 (stereo unspecified) | 16 | 64 (≈ 189 µM) | > 16 | 256 (≈ 754 µM) | 128 (≈ 377 µM) | 256 (≈ 754 µM) | 256 (≈ 754 µM) | 128 (≈ 377 µM) | 256 (≈ 754 µM) | 64 (≈ 189 µM) | 64 (≈ 189 µM) | 128 (≈ 377 µM) | 256 (≈ 754 µM) |  |
| CCCCc1nc(Cl)c(C(Nc2ncccn2)P(=O)(OCC)OCC)n1CCC (stereo unspecified) | 16 | 128 (≈ 288 µM) | > 16 | 8 (≈ 18 µM) | 128 (≈ 288 µM) | 256 (≈ 577 µM) | 128 (≈ 288 µM) | 64 (≈ 144 µM) | 256 (≈ 577 µM) | 64 (≈ 144 µM) | 128 (≈ 288 µM) | 64 (≈ 144 µM) | 128 (≈ 288 µM) |  |
| CCOP(=O)(OCC)C(Nc1ncccn1)c1ccc(Cl)cc1 (stereo unspecified) | 16 | 8 (≈ 22.5 µM) | > 16 | 64 (≈ 180 µM) | 256 (≈ 720 µM) | 512 (≈ 1440 µM) | 256 (≈ 720 µM) | 128 (≈ 360 µM) | 256 (≈ 720 µM) | 64 (≈ 180 µM) | 32 (≈ 89.9 µM) | 128 (≈ 360 µM) | 256 (≈ 720 µM) | 8 (≈ 22.5 µM) |
| CCCCc1nc(Cl)c(C(Nc2ncccn2)P(=O)(OCC)OCC)n1CC (stereo unspecified) | 16 | 256 (≈ 596 µM) | > 16 | 256 (≈ 596 µM) | 256 (≈ 596 µM) | 256 (≈ 596 µM) | 256 (≈ 596 µM) | 128 (≈ 298 µM) | 512 (≈ 1190 µM) | 128 (≈ 298 µM) | 64 (≈ 149 µM) | 256 (≈ 596 µM) | 256 (≈ 596 µM) |  |
| CCOP(=O)(OCC)C(Nc1ncccn1)c1ccc([N+](=O)[O-])cc1 (stereo unspecified) | 16 | 16 (≈ 43.7 µM) | > 16 | 128 (≈ 349 µM) | 256 (≈ 699 µM) | 256 (≈ 699 µM) | 256 (≈ 699 µM) | 256 (≈ 699 µM) | 256 (≈ 699 µM) | 8 (≈ 21.8 µM) | 32 (≈ 87.4 µM) | 128 (≈ 349 µM) | 128 (≈ 349 µM) |  |
| CCOP(=O)(OCC)C(Nc1ncccn1)c1ccc(C)cc1 (stereo unspecified) | 16 | 64 (≈ 191 µM) | > 16 | 128 (≈ 382 µM) | 256 (≈ 763 µM) | 256 (≈ 763 µM) | 256 (≈ 763 µM) | 128 (≈ 382 µM) | 256 (≈ 763 µM) | 16 (≈ 47.7 µM) | 8 (≈ 23.9 µM) | 128 (≈ 382 µM) | 128 (≈ 382 µM) |  |
| CCOP(=O)(OCC)C(Nc1ncccn1)c1cn(CC)c2ccccc12 (stereo unspecified) | 16 | 128 (≈ 330 µM) | > 16 | 4 (≈ 10.3 µM) | 256 (≈ 659 µM) | 256 (≈ 659 µM) | 256 (≈ 659 µM) | 64 (≈ 165 µM) | 64 (≈ 165 µM) | 64 (≈ 165 µM) | 128 (≈ 330 µM) | 64 (≈ 165 µM) | 256 (≈ 659 µM) |  |
| CCOP(=O)(OCC)C(Nc1ncccn1)c1ccccc1Cl (stereo unspecified) | 16 | 128 (≈ 360 µM) | > 16 | 8 (≈ 22.5 µM) | 128 (≈ 360 µM) | 256 (≈ 720 µM) | 128 (≈ 360 µM) | 32 (≈ 89.9 µM) | 128 (≈ 360 µM) | 128 (≈ 360 µM) | 128 (≈ 360 µM) | 128 (≈ 360 µM) | 64 (≈ 180 µM) |  |
